Measurements reported in ChEMBL document CHEMBL4385662, “Anti-tubercular activity of novel 4-anilinoquinolines and 4-anilinoquinazolines” (Bioorg Med Chem Lett, 2019).
Calls of active or inactive are those of the source. The rule behind the calls is not given here.

Legend:
[1] = cells; assay type: ADME, cell-based; details: Homo sapiens, WS1, 48 h
[2] = tested on: Mycobacterium tuberculosis; assay: Anti-tubercular activity against Mycobacterium tuberculosis H37Rv expressing LuxABCDE assessed as relative luminescence by measuring ratio of RLU (test compound)/RLU(no compound) at 1.25 uM by luminescence based assay; assay type: functional
[3] = tested on: Mycobacterium tuberculosis; assay: Anti-tubercular activity against Mycobacterium tuberculosis H37Rv expressing LuxABCDE assessed as relative luminescence by measuring ratio of RLU (test compound)/RLU(no compound) at 2.5 uM by luminescence based assay; assay type: functional
[4] = tested on: Mycobacterium tuberculosis; assay: Anti-tubercular activity against Mycobacterium tuberculosis H37Rv expressing LuxABCDE assessed as relative luminescence by measuring ratio of RLU (test compound)/RLU(no compound) at 5 uM by luminescence based assay; assay type: functional
[5] = tested on: Mycobacterium tuberculosis; assay: Anti-tubercular activity against Mycobacterium tuberculosis H37Rv expressing LuxABCDE assessed as relative luminescence by measuring ratio of RLU (test compound)/RLU(no compound) at 10 uM by luminescence based assay; assay type: functional
[6] = tested on: Mycobacterium tuberculosis; assay: Anti-tubercular activity against Mycobacterium tuberculosis H37Rv expressing LuxABCDE assessed as relative luminescence by measuring ratio of RLU (test compound)/RLU(no compound) at 20 uM by luminescence based assay; assay type: functional
[7] = tested on: Mycobacterium tuberculosis; assay: Anti-tubercular activity against Mycobacterium tuberculosis H37Rv expressing LuxABCDE assessed as relative luminescence by measuring ratio of RLU (test compound)/RLU(no compound) at 0.625 uM by luminescence based assay; assay type: functional, organism-based
[8] = tested on: Mycobacterium tuberculosis; assay: Anti-tubercular activity against Mycobacterium tuberculosis H37Rv expressing LuxABCDE assessed as luminescence signal at 1.3 uM by luminescence based assay relative to untreated control; assay type: functional
[9] = tested on: Mycobacterium tuberculosis; assay: Anti-tubercular activity against Mycobacterium tuberculosis H37Rv expressing LuxABCDE assessed as luminescence signal at 2.5 uM by luminescence based assay relative to untreated control; assay type: functional
[10] = tested on: Mycobacterium tuberculosis; assay: Anti-tubercular activity against Mycobacterium tuberculosis H37Rv expressing LuxABCDE assessed as reduction in microbial growth by luminescence based assay; assay type: functional
In short: (§1)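 Growth inhibition was assessed by two assays. […] Values are the mean of 3 biological replicates with standard deviation.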

[11] = tested on: Mycobacterium tuberculosis; assay: Anti-tubercular activity against Mycobacterium tuberculosis H37Rv expressing LuxABCDE assessed as reduction in microbial growth at 5 uM by luminescence based assay relative to control; assay type: functional; details: read-out: GI
In short: as §1

[12] = tested on: Mycobacterium tuberculosis; assay: Anti-tubercular activity against Mycobacterium tuberculosis H37Rv expressing LuxABCDE assessed as reduction in microbial growth at 20 uM by luminescence based assay relative to control; assay type: functional; details: read-out: GI
In short: as §1
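For IC50 in this document: cell viability loss read out with alamar blue dye, IC50 being the concentration cutting viability by half.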

Row | SMILES | IC50 [1] [µM] | Ratio [2] | Ratio [3] | Ratio [4] | Ratio [5] | Ratio [6] | Activity [7] | Activity [8] [%] | Activity [9] [%] | MIC90 [10] [µM] | inhibition of growth at 5 µM [11] [%] | inhibition of growth at 20 µM [12] [%]
1 | COc1ccc2c(Nc3ccc(OCc4ccccc4)cc3)ncnc2c1 | > 100 | 1.05 | 1.12 | 0.99 | 0.87 | 0.64 | inactive | – | – | – | – | –
2 | COc1cc2ncnc(Nc3ccc(OCc4ccccc4)cc3)c2cc1OC | > 100 | 1.04 | 1.04 | 0.83 | 0.77 | 0.6 | inactive | – | – | – | – | –
3 | Oc1ccc2ncnc(Nc3ccc(OCc4ccccc4)cc3)c2c1 | 26 | 0.95 | 0.94 | 0.96 | 0.9 | 0.8 | inactive | – | – | – | – | –
4 | COc1ccc2nccc(Nc3ccc(NC(=O)c4ccc(C)cc4)c(O)c3)c2c1 | 10 | 1.11 | 1.17 | 1.14 | 1.28 | 0.95 | – | – | – | – | – | –
5 | COc1cc2nccc(Nc3cccc(Br)c3)c2cc1OC | 9.6 | – | – | 1.03 | 0.9 | 0.6 | – | >95 | >95 | – | – | –
6 | C#Cc1cccc(Nc2ccnc3cc(OCCOC)c(OCCOC)cc23)c1 | > 100 | – | – | 0.88 | 0.79 | 0.58 | – | >95 | >95 | – | – | –
7 | COc1cc2ncc(C#N)c(Nc3cccc(Br)c3)c2cc1OC | 11 | – | – | 0.88 | 0.56 | 0.37 | – | >95 | >95 | – | – | –
8 | COc1ccc2ncnc(Nc3ccc(OCc4ccccc4)cc3)c2c1 | > 100 | 1.04 | 1.07 | 0.89 | 0.83 | 0.62 | inactive | – | – | – | – | –
9 | Oc1ccc2ncnc(Nc3ccc(OCc4ccc(F)cc4)cc3)c2c1 | > 100 | 0.86 | 0.76 | 0.64 | 0.44 | 0.32 | inactive | – | – | – | – | –
10 | COc1cc2ncc(C#N)c(Nc3cc(OC)c(OC)c(OC)c3)c2cc1OC | > 100 | – | – | 1.03 | 1.01 | 0.97 | – | >95 | >95 | – | – | –
11 | COc1cc2nccc(Nc3ccc(NC(C)=O)cc3)c2cc1OC | 9.7 | 1.21 | 1.1 | 1.11 | 1.07 | 1.02 | – | – | – | – | – | –
12 | COc1cc2nccc(Nc3ccc(OCc4ccc(C)cc4)cc3)c2cc1OC | 5.4 | 0.43 | 0.17 | 0.1 | 0.08 | 0.09 | – | – | – | 0.63 to 1.25 | 98 | 98
13 | C#Cc1cccc(Nc2ncnc3cc(OC)c(OC)cc23)c1 | > 100 | – | – | 0.93 | 0.83 | 0.69 | – | >95 | >95 | – | – | –
14 | COc1cc(Nc2ccnc3ccc(Br)cc23)cc(OC)c1OC | > 100 | – | – | 1.35 | 1.41 | 1.28 | – | >95 | >95 | – | – | –
15 | C#Cc1cccc(Nc2ncnc3cc(OCCOC)c(OCCOC)cc23)c1 | – | – | – | – | – | – | inactive | – | – | – | – | –
16 | Oc1ccc2nccc(Nc3ccc(OCc4ccccc4)cc3)c2c1 | 2.5 | 0.95 | 0.86 | 0.66 | 0.42 | 0.37 | inactive | – | – | – | – | –
17 | Oc1cc2ncnc(Nc3ccc(OCc4ccc(F)cc4)cc3)c2cc1O | > 100 | 1.04 | 1.14 | 1 | 0.89 | 0.76 | inactive | – | – | – | – | –
18 | COc1cc2nccc(Nc3ccc(NC(=O)c4ccc(C(C)(C)C)cc4)c(O)c3)c2cc1OC | 2.6 | 1.1 | 1.12 | 1.06 | 0.72 | 0.25 | – | – | – | – | – | –
19 | COc1cc2ncnc(Nc3cc(OC)c(OC)c(OC)c3)c2cc1OC | > 100 | – | – | 1.03 | 1.01 | 0.94 | – | >95 | >95 | – | – | –

Row | SMILES | IC50 [1] [µM] | Ratio [2] | Ratio [3] | Ratio [4] | Ratio [5] | Ratio [6] | Activity [7] | Activity [8] [%] | Activity [9] [%] | MIC90 [10] [µM] | inhibition of growth at 5 µM [11] [%] | inhibition of growth at 20 µM [12] [%]
20 | COc1ccc2c(Nc3ccc(NC(=O)c4ccc(C)cc4)c(O)c3)ccnc2c1 | 4.7 | 1.13 | 1.11 | 1.09 | 1.11 | 0.96 | – | – | – | – | – | –
21 | Oc1ccc2ncnc(Nc3ccc(OCc4ccccc4F)cc3)c2c1 | 28 | 0.89 | 0.82 | 0.63 | 0.46 | 0.28 | inactive | – | – | – | – | –
22 | C#Cc1cccc(Nc2c(C#N)cnc3cc(OC)c(OC)cc23)c1 | > 100 | – | – | 1.08 | 1.03 | 0.98 | – | >95 | >95 | – | – | –
23 | Oc1ccc2c(Nc3ccc(OCc4ccc(F)cc4)cc3)ncnc2c1 | > 100 | 0.94 | 1.01 | 0.9 | 0.89 | 0.83 | inactive | – | – | – | – | –
24 | COc1cc2nccc(Nc3ccc(NC(=O)c4ccc(C)cc4)c(O)c3)c2cc1OC | 16 | 1.14 | 1.09 | 1.13 | 1.05 | 0.45 | – | – | – | – | – | –
25 | COc1cc2nccc(Nc3cc(OC)c(OC)c(OC)c3)c2cc1OC | > 100 | – | – | 1.26 | 1.11 | 1.06 | – | >95 | >95 | – | – | –
26 | COc1cc2ncnc(Nc3ccc(OCc4cccc(F)c4)c(Cl)c3)c2cc1OC | 1.1 | – | – | 0.92 | 0.74 | 0.8 | – | >95 | >95 | – | – | –
27 | COCCOc1cc2ncnc(Nc3cc(OC)c(OC)c(OC)c3)c2cc1OCCOC | > 100 | – | – | 1.02 | 0.96 | 0.87 | – | >95 | >95 | – | – | –
28 | COc1cc(Nc2ncnc3ccc(C(F)(F)F)cc23)cc(OC)c1OC | > 100 | – | – | 1.25 | 1.12 | 1.06 | – | >95 | >95 | – | – | –
29 | COc1cc(Nc2ccnc3ccc(C(F)(F)F)cc23)cc(OC)c1OC | > 100 | – | – | 1.23 | 1.14 | 1.21 | – | >95 | >95 | – | – | –
30 | Oc1ccc2ncnc(Nc3ccc(OCc4cccc(F)c4)cc3)c2c1 | 12 | 0.76 | 0.64 | 0.49 | 0.39 | 0.25 | inactive | – | – | – | – | –
31 | COc1cc2nccc(Nc3ccc(OCc4cccc(F)c4)c(Cl)c3)c2cc1OC | 11 | – | – | 0.78 | 0.22 | 0.1 | – | >95 | >95 | – | – | –
32 | C#Cc1cccc(Nc2ccnc3cc(OC)c(OC)cc23)c1 | > 100 | – | – | 1.02 | 0.89 | 0.67 | – | >95 | >95 | – | – | –
33 | COc1cc2ncnc(Nc3ccc(F)c(Cl)c3)c2cc1OCCCN1CCOCC1 | – | – | – | – | – | – | inactive | – | – | – | – | –
34 | Oc1ccc2c(Nc3ccc(OCc4ccccc4)cc3)ncnc2c1 | > 100 | 0.9 | 0.9 | 0.89 | 0.88 | 0.89 | inactive | – | – | – | – | –
35 | Oc1cc2ncnc(Nc3ccc(OCc4ccccc4)cc3)c2cc1O | 8.8 | 0.95 | 0.93 | 0.91 | 0.76 | 0.69 | inactive | – | – | – | – | –
36 | COc1cc2ncnc(Nc3cccc(Br)c3)c2cc1OC | 3.9 | – | – | 0.98 | 0.71 | 0.65 | – | >95 | >95 | – | – | –
37 | CS(=O)(=O)CCNCc1ccc(-c2ccc3ncnc(Nc4ccc(OCc5cccc(F)c5)c(Cl)c4)c3c2)o1 [LAPATINIB] | 13 | 0.99 | 0.9 | 0.74 | 0.17 | 0.08 | inactive | – | – | – | – | –
